Results on two substances are retold here after ChEMBL document CHEMBL1127351, “Technetium-99m N,N'-bis(2-mercapto-2-methylpropyl)-2-aminobenzylamine: technetium-99m complexes of a novel bis(aminoethanethiol) ligand” (J Med Chem, 1994).

For series [1], the species on record is Rattus norvegicus. Description: Biodistribution of compound was tested in rat blood at 60 min. Format: ADME, organism-based. The conditions noted are these: in vivo, 1 h. The method in brief:
(§1)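 Male Sprague-Dawley rats (200–300 g) under ether anesthesia got an iv injection of 0.2 mL saline containing the 99mTc complex (2–5 μCi). At set times, blood was drawn by cardiac puncture and rats were killed by cardiectomy. Organs were excised, weighed and gamma-counted. % dose/organ was taken against diluted injected-dose standards. Values are the mean of three rats ± SEM.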

The species entered for series [2] is Rattus norvegicus. Nature of the series: Biodistribution of compound was tested in rat muscle at 2 min. Particulars: in vivo. Format: ADME, organism-based, Muscle tissue. The method in brief:
as §1

The species entered for series [3] is Rattus norvegicus. Nature of the series: Biodistribution of compound was tested in rat lung at 60 min. Format: ADME, organism-based. Particulars: in vivo, 1 h. The method in brief:
as §1

The species named for series [4] is Rattus norvegicus. Description: Biodistribution of compound was tested in rat heart at 15 min. Format: ADME, organism-based. The conditions noted are these: in vivo, 0.25 h. The essentials:
as §1

Series [5] is filed under the species Rattus norvegicus. Description: Biodistribution of compound was tested in rat skin at 60 min. The class given is ADME, organism-based, Zone of skin. Particulars: in vivo, 1 h. The essentials: as §1
The species named for series [6] is Rattus norvegicus. Nature of the series: Biodistribution of compound was tested in rat brain at 15 min. Format: ADME, organism-based. Particulars: in vivo, 0.25 h. The method in brief: as §1
The species entered for series [7] is Rattus norvegicus. Description: Biodistribution of compound was tested in rat muscle at 60 min. The class given is ADME, organism-based, Muscle tissue. Particulars: in vivo, 1 h. The method in brief: as §1
For series [8], the species on record is Rattus norvegicus. Description: Biodistribution of compound was tested in rat kidney at 2 min. Format: ADME, organism-based. The conditions noted are these: in vivo. The essentials:
as §1

Series [9] is filed under the species Rattus norvegicus. Nature of the series: Biodistribution of compound was tested in rat brain at 60 min. Particulars: in vivo, 1 h. The class given is ADME, organism-based. The method in brief: as §1
Series [10] is filed under the species Rattus norvegicus. Description: Biodistribution of compound was tested in rat liver at 15 min. Particulars: in vivo, 0.25 h. The class given is ADME, organism-based. The essentials: as §1
The species named for series [11] is Rattus norvegicus. Description: Biodistribution of compound was tested in rat heart at 2 min. The class given is ADME, organism-based. Particulars: in vivo. The essentials:
as §1

For series [12], the species on record is Rattus norvegicus. Description: Biodistribution of compound was tested in rat liver at 60 min. Format: ADME, organism-based. The conditions noted are these: in vivo, 1 h. The essentials: as §1
The species named for series [13] is Rattus norvegicus. Nature of the series: Biodistribution of compound was tested in rat skin at 15 min. Format: ADME, organism-based, Zone of skin. Particulars: in vivo, 0.25 h. The essentials:
as §1

The species entered for series [14] is Rattus norvegicus. Description: Biodistribution of compound was tested in rat lung at 2 min. Format: ADME, organism-based. The conditions noted are these: in vivo. The method in brief:
as §1

The species named for series [15] is Rattus norvegicus. Nature of the series: Biodistribution of compound was tested in rat spleen at 60 min. Format: ADME, organism-based. The conditions noted are these: in vivo, 1 h. The essentials: as §1
Series [16] is filed under the species Rattus norvegicus. Description: Biodistribution of compound was tested in rat skin at 2 min. Format: ADME, organism-based, Zone of skin. Particulars: in vivo. The essentials:
as §1

The species entered for series [17] is Rattus norvegicus. Nature of the series: Biodistribution of compound was tested in rat lung at 15 min. The conditions noted are these: in vivo, 0.25 h. Format: ADME, organism-based. The essentials: as §1
For series [18], the species on record is Rattus norvegicus. Nature of the series: Biodistribution of compound was tested in rat spleen at 2 min. The class given is ADME, organism-based. The conditions noted are these: in vivo. The method in brief:
as §1

For series [19], the species on record is Rattus norvegicus. Nature of the series: Biodistribution of compound was tested in rat heart at 60 min. The class given is ADME, organism-based. Particulars: in vivo, 1 h. The essentials: as §1
For series [20], the species on record is Rattus norvegicus. Nature of the series: Biodistribution of compound was tested in rat spleen at 15 min. The class given is ADME, organism-based. Particulars: in vivo, 0.25 h. The essentials: as §1
For series [21], the species on record is Rattus norvegicus. Nature of the series: Biodistribution of compound was tested in rat muscle at 15 min. The class given is ADME, organism-based, Muscle tissue. The conditions noted are these: in vivo, 0.25 h. The essentials:
as §1

The species named for series [22] is Rattus norvegicus. Nature of the series: Biodistribution of compound was tested in rat liver at 2 min. The class given is ADME, organism-based. Particulars: in vivo. The method in brief: as §1
The species entered for series [23] is Rattus norvegicus. Nature of the series: Biodistribution of compound was tested in rat brain at 2 min. The conditions noted are these: in vivo. The class given is ADME, organism-based. The method in brief:
as §1

Series [24] is filed under the species Rattus norvegicus. Nature of the series: Biodistribution of compound was tested in rat blood at 2 min. Particulars: in vivo. Format: ADME, organism-based. The essentials:
as §1

Series [25] is filed under the species Rattus norvegicus. Nature of the series: Biodistribution of compound was tested in rat kidney at 60 min. The class given is ADME, organism-based. Particulars: in vivo, 1 h. The method in brief:
as §1

For series [26], the species on record is Rattus norvegicus. Description: Biodistribution of compound was tested in rat blood at 15 min. The class given is ADME, organism-based. Particulars: in vivo, 0.25 h. The essentials: as §1
Series [27] is filed under the species Rattus norvegicus. Description: Biodistribution of compound was tested in rat kidney at 15 min. The class given is ADME, organism-based. The conditions noted are these: in vivo, 0.25 h. The essentials: as §1
Series [28] is filed under the species Rattus norvegicus. Nature of the series: Biodistribution of compound was tested in rat skin at 30 min. The class given is ADME, organism-based, Zone of skin. The conditions noted are these: in vivo, 0.5 h. The essentials: as §1
For series [29], the species on record is Rattus norvegicus. Nature of the series: Biodistribution of compound was tested in rat liver at 30 min. Format: ADME, organism-based. Particulars: in vivo, 0.5 h. The essentials: as §1
For series [30], the species on record is Rattus norvegicus. Nature of the series: Biodistribution of compound was tested in rat lung at 30 min. The class given is ADME, organism-based. Particulars: in vivo, 0.5 h. The essentials: as §1
For series [31], the species on record is Rattus norvegicus. Description: Biodistribution of compound was tested in rat kidney at 30 min. The class given is ADME, organism-based. The conditions noted are these: in vivo, 0.5 h. The method in brief: as §1
Series [32] is filed under the species Rattus norvegicus. Description: Biodistribution of compound was tested in rat blood at 30 min. Format: ADME, organism-based. The conditions noted are these: in vivo, 0.5 h. The essentials: as §1
The species entered for series [33] is Rattus norvegicus. Description: Biodistribution of compound was tested in rat spleen at 30 min. Format: ADME, organism-based. Particulars: in vivo, 0.5 h. The method in brief:
as §1

Series [34] is filed under the species Rattus norvegicus. Description: Biodistribution of compound was tested in rat muscle at 30 min. Format: ADME, organism-based, Muscle tissue. The conditions noted are these: in vivo, 0.5 h. The method in brief: as §1
For series [35], the species on record is Rattus norvegicus. Description: Biodistribution of compound was tested in rat brain at 30 min. Format: ADME, organism-based. The conditions noted are these: in vivo, 0.5 h. The essentials:
as §1

For series [36], the species on record is Rattus norvegicus. Nature of the series: Biodistribution of compound was tested in rat heart at 30 min. The conditions noted are these: in vivo, 0.5 h. Format: ADME, organism-based. The essentials:
as §1

For the substance technicium complex, the Dose/organ in [1] worked out at 1.27%; in [2], 20.77%; in series [3], 0.5%; in series [4] it was 0.53%; in series [5] it was 16.5%; in [6], 0.72%. Besides, the Dose/organ in series [7] is 20.08%; in series [8] it was 3.58%; in [9], 0.21%; in series [10] it was 26.5%; in [11], 1.28%; in [12], 20.75%. Besides, the Dose/organ is reported as 10.45% in series [13]; 1.79% in series [14]; 0.68% in series [15]; 13.48% in [16]; 0.91% in [17]; 0.64% in series [18]. Moreover, the Dose/organ was 0.28% in series [19]; 0.72% in series [20]; 16.5% in series [21]; 23.58% in series [22]; 1.54% in series [23]; 4.37% in series [24]. Moreover, the figures for the Dose/organ in [25], in [26] and in [27] were 0.93%, 2% and 1.54%, respectively.

Consider tecnicium complex, for which the Dose/organ is recorded as 11.94% in series [28]; 22.65% in series [29]; 10.24% in [2]; 1.98% in series [30]; 1.33% in series [31]; 3.3% in [8]. The Dose/organ was 1.15% in series [11]; 3.22% in [32]; 4.47% in [14]; 0.3% in [33]; 3.94% in series [16]; 0.68% in [18]. In addition, the Dose/organ in [34] came out at 13.52%; in [35], 0.28%; in series [22] it was 22.76%; in [23], 1.07%; in [24], 8.12%; in series [36], 0.24%.
